Source: PubChem BioAssay
An excerpt weighted towards active compounds, which were near 3.4% of everything screened.
ANO1 activ = activators or potentiators of mouse TMEM16A chloride channel; HEK293 TMEM16A/YFP-H148Q/I152L, iodide quench fluorescence; stronger effect = lower value; B-score at 10 µM; 340,000 tested, 0.3% active;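 active means fluorescence-ratio B-score plate-corrected deviation score at least 3 library SD below zero, with starting fluorescence score within 5 deviations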;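 further: channel opened by trigger with iodide after compound preincubation; score built on the fluorescence ratio of max minus min over baseline; more negative score means more quench and so TMEM16A activation or potentiation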
MC4R barr agon = activates human MC4R beta-arrestin recruitment | AID 540308 | activation, % at 8.9 µM | 360,000 tested, 0.98% active | U2OS MC4R beta-arrestin complementation, luminescence; percent of melanotan II response, DMSO zero | P32245;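 active means activation above a per-plate cutoff, the mean activation of sample wells on that plate plus 3 SD, cut at about 8% in these data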
beta cell repl = inducers of beta-cell replication in MIN6 cells. MIN6 cells proliferation, ATPlite luminescence, 48 h; cells starved in 0.2% serum; 100% = growth in 10% serum. proliferation, % at 10 µM. 330,000 tested, 0.29% active;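 active means compounds whose signal lies at least 3.5 SD above the mean of all wells on their plate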
HTR2A ag = mouse HTR2A agonism via beta-arrestin recruitment. AID 624169. 360,000 tested, 0.66% active. CHO-K1 mHTR2A beta-arrestin complementation, luminescence; percent of 30 µM serotonin response. P35363. activation, % at 7.6 µM;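 active means activation above a run cutoff, the mean activation of all tested compounds plus 3 SD, cut at about 14% in these data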
Target sequence (P35363 whole entry, looked up): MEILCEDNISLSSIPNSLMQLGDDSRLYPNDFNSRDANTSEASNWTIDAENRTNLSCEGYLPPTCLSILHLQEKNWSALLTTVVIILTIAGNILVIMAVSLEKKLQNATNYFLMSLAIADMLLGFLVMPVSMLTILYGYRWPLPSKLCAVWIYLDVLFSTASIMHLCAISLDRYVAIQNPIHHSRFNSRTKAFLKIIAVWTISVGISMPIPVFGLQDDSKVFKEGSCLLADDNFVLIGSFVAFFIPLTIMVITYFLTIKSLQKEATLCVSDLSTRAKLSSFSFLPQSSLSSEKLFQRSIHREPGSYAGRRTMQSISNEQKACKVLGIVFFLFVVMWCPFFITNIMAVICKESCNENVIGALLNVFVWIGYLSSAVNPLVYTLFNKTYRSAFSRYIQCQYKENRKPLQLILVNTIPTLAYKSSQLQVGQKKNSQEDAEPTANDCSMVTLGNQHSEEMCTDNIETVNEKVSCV
MC4R antag cAMP = antagonists of human melanocortin 4 receptor (MC4R); inhibition, % at 6.5 µM; 360,000 tested, 0.48% active; MC4R-expressing cells, MTII-stimulated cAMP, LANCE TR-FRET;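 active means inhibition above its plate's cutoff, the mean of tested wells on that plate plus 3 SD, cut at about 29% in these data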
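Material: human MC4R-expressing U2OS cells. Probe or stimulus: Melanotan II challenge. Dosing: 6.5 µM single dose. Times: 30-min compound, 1-h challenge, 1-h detection, room temperature. Technique: TR-FRET with Eu-cAMP and labeled anti-cAMP, 671 nm. Replication: singlicate.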
ANO1 block = inhibitors of mouse TMEM16A calcium-activated chloride channel; Q8BHY3; HEK293 TMEM16A/YFP iodide influx fluorescence, ionomycin; normalized B-score (activity score, 25-100; higher = stronger inhibition) at 10 µM; 310,000 tested, 1.2% active;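 active means ratio plate-corrected score three or more library SD toward inhibition, starting fluorescence score within five deviations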;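 further: score derived from kinetic fluorescence span divided by baseline fluorescence per well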
Numbers stand for hits; i = inactive; nt = no result shown.

SMILES	ANO1 activ	MC4R barr agon	beta cell repl	HTR2A ag	MC4R antag cAMP	ANO1 block
Cc1ccccc1C(=O)N1CCC(C(=O)Nc2nc3ccc(F)cc3s2)CC1	i	i	i	i	i	25
Nc1nc(SCC(=O)Nc2ccccc2)[nH]c(=O)c1-c1ccccc1	i	i	i	i	i	i
CCNc1nc(NCC)nc(Oc2ccc(C(=O)OC)cc2)n1	i	i	i	i	i	i
COc1ccc(CCNC(=O)CNCCc2ccc(F)cc2)cc1	i	i	i	i	i	i
O=C(CN1CCCC1)N/N=C/c1ccc(-c2cccc(Cl)c2)o1	i	i	i	i	i	i
O=C(NCC(O)c1nc2ccccc2[nH]1)c1cc([N+](=O)[O-])ccc1F (stereo unspecified)	nt	nt	nt	i	nt	nt
COc1ccc(C)cc1NC(=O)C1CCN(S(=O)(=O)c2cccc3cccnc23)CC1	i	i	i	i	i	i
COc1cccc(-c2sc3ccccc3c2-c2ccc(OCCN3CCCCC3)cc2)c1	i	18.0	i	i	i	nt
C[C@@H](C(=O)NCCc1ccccc1F)N1C(=O)N2CCc3c([nH]c4ccccc34)[C@@]2(C)C1=O	i	i	i	i	i	25
COc1ccc(-c2nn(-c3ccccc3)cc2/C=N/NC(=O)c2ccc(Br)o2)cc1	i	i	i	i	i	100
CC(=O)N1CCc2cc(S(=O)(=O)NC(CC(C)C)C(=O)N3CCCC3)ccc21 (stereo unspecified)	i	i	i	i	i	i
O=C(CSc1ccc(Cl)cc1)N1CCC(c2nc3ccccc3s2)CC1	i	i	i	i	i	100
N#Cc1cnc2nc(SCc3ccccc3)nn2c1	i	i	i	i	i	i
O=c1ccc2cc(S(=O)(=O)N3CCN(c4ccccc4)CC3)ccc2[nH]1	i	i	i	i	i	i
CSc1ccc(/C=C/C(=O)NC(=O)c2ccccc2O)cc1	i	i	i	i	i	25
O=[N+]([O-])c1ccc(O)c(CSc2nnnn2-c2ccccc2)c1	i	i	i	i	i	100
O=C(C1CCCCC1)N1CCC(c2nc3c(nnn3Cc3c(F)cccc3Cl)c(=O)[nH]2)CC1	i	i	i	i	i	i
C=C1CCN(c2ccc(C(=O)NCc3ccccc3)cc2[N+](=O)[O-])CC1	i	i	i	i	i	i
NS(=O)(=O)c1ccc(Oc2ccc(S(N)(=O)=O)cc2)cc1	-4.9	i	i	i	i	i
CN(C)c1ncc(C2=C(Cl)C(=O)C(N3CCCC3)=C(Cl)C2=O)s1	i	i	i	i	i	100
O=C(Nc1ccc([N+](=O)[O-])cc1)OC1CCS(=O)(=O)C1 (stereo unspecified)	nt	nt	nt	i	nt	nt
S=C(Nc1ccc(Cl)c(Cl)c1)NC1CCN(Cc2ccccc2)CC1	i	22	i	i	i	i
COc1cccc(C2C(C(=O)OC(C)C)=C(C)N=c3s/c(=C\c4ccc(C(=O)O)cc4)c(=O)n32)c1 (stereo unspecified)	-4.8	i	i	i	i	i
C(=C\c1ccccc1)/CN1CCN(C(c2nnnn2C2CCCC2)C2CC2)CC1 (stereo unspecified)	nt	nt	nt	i	nt	nt
Cc1cc(C)cc(NC(=O)Cn2nnc(C(=O)NCc3ccccc3Cl)c2N)c1	i	10	i	i	i	i
SMILES	ANO1 activ	MC4R barr agon	beta cell repl	HTR2A ag	MC4R antag cAMP	ANO1 block
Cc1nnc(N2CCC(C(=O)NC3CCC(C)CC3)CC2)c2nn(-c3ccc(Cl)cc3)c(C)c12 (stereo unspecified)	i	i	i	i	i	100
COc1ccc(OC)c(CC(=O)Nc2ccc3c(c2)CCC3)c1	i	i	i	i	i	i
Cc1ccc(C2=NC(C(F)(F)F)(C(F)(F)F)c3c(n(-c4ccc(F)cc4)c(=O)[nH]c3=O)N2)cc1	i	i	i	i	i	i
Cc1cc2nc3c(=O)[nH]c(=S)[nH]c3nc2cc1NC(=O)C(F)(F)F	-5.2	i	i	i	i	i
CCc1ccc(CNc2ccc3c(c2)ncn3CC)cc1	-6.9	i	i	i	i	i
Cc1cc(C)cc(C(=O)NCC(=O)NNC(=O)CSc2ccccc2F)c1	i	i	i	i	i	nt
COC(=O)c1ccc2c(=O)n(Cc3ccc(C(=O)NCCCN4CCC(C)CC4)cc3)c(=S)[nH]c2c1	i	i	i	i	i	i
C/C(=N\Nc1nc2c(s1)CCCC2)c1ccc(Cl)cc1	-11	i	i	i	i	i
O=C(Nc1ccc(F)c(Cl)c1)Nc1nnc([C@@H]2O[C@H](CO)[C@@H](O)[C@H]2O)s1	nt	i	nt	i	i	nt
CC(c1ccco1)N(C(=O)c1cc(Cl)cc(Cl)c1)c1ccccn1 (stereo unspecified)	i	i	0.0	i	i	i
CCn1c(SCC(=O)Nc2cccc(C)n2)nnc1-c1ccco1	nt	i	i	i	i	i
CC(=O)[C@@]1(O)CC[C@H]2[C@@H]3CCC4=CC(=O)CC[C@]4(C)[C@H]3[C@@H](O)C[C@@]21C	i	i	i	i	i	100
CCOC(=O)C1CCN(C(=O)c2sccc2Cl)CC1	i	i	i	i	i	i
COc1cccc(/C=N/Nc2ccc(Cl)nn2)c1OC	i	i	i	i	i	i
CC(Oc1ccc2ccc(=O)oc2c1)C(=O)NC(Cc1c[nH]c2ccc(O)cc12)C(=O)O (stereo unspecified)	i	i	i	i	i	i
COCCN1C(=O)/C(=C/c2ccc(OCc3ccc(C(=O)O)cc3)c(OC)c2)SC1=Nc1ccccc1	i	i	i	i	i	100
COc1ccc2c(c1)c(N=NC(N)=S)c(O)n2CC(=O)c1ccccc1	i	12	i	i	i	i
CC(C)CCNC(=O)NC(=O)COC(=O)c1cc(S(=O)(=O)N2CCOCC2)ccc1N1CCCCC1	-12	i	i	i	i	i
COc1ccc(C(=O)Nc2ccc(NC(=O)C3CCCCC3)nc2)cc1	i	i	i	i	i	i
Cc1ccc(Sc2c(C)nn(C(=O)c3cccc(S(=O)(=O)N4CCOCC4)c3)c2C)cc1	i	9.2	i	i	i	i
O=C(c1ccc2c(c1)OCO2)N1CCN(CCN2C(=O)c3cccc4cccc(c34)C2=O)CC1	i	i	nt	i	i	nt
O=C(c1cccc(C(=O)N2CCN(Cc3ccccc3)CC2)c1)N1CCN(Cc2ccccc2)CC1	i	i	i	i	i	25
O=C(CSc1c(Cl)cccc1Cl)N1CCC(c2nc3ccccc3s2)CC1	i	i	i	i	i	100
Cn1cncc1C#Cc1ccc2cc(C(C)(C)O)oc(=O)c2c1	-11	i	i	i	i	nt
O=C(COc1cccc2ccccc12)Nc1ccc(Cl)cc1C(=O)O	i	i	nt	i	i	100
Cc1ccc2c(c1)N(S(=O)(=O)c1ccc(CN3C(=O)c4cccnc4C3=O)cc1)CCO2	-22.9	i	i	i	i	i
Nc1ccc2nc3c(=O)n(CCc4ccccc4)c(=O)[nH]c3nc2c1	-6.6	i	i	i	i	i
